PREPL inh – PREPL enzyme inhibitors, primary screen, biochemical, fluorescence polarization; inhibition, % at 5.96 µM; 320,000 compounds, 0.68% hits; Prolyl endopeptidase-like (Homo sapiens), Q4J6C6; recombinant PREPL, fluorescence polarization activity-based probe; in the data active means inhibition above about 43%
UBC13 inh – UBC13 polyubiquitin chain formation inhibitors, primary screen, biochemical, TR-FRET, uHTS; Ubiquitin-conjugating enzyme E2 N (Homo sapiens), P61088; 330,000 compounds, 0.47% hits; inhibition, % at 20 µM; in the data active means inhibition above about 45%, passing the limit was not always enough; inconclusive means no clear call, values can overlap the other calls
SUMO HTRF inh – inhibitors of in vitro SUMOylation cascade, primary screen, biochemical, HTRF, uHTS. SUMO-conjugating enzyme UBC9 (Homo sapiens), P63279. HTRF SUMOylation assay, SAE1/SAE2 + UBC9. inhibition, % at 35 µM. AID 2006, 2009. 290,000 compounds, 0.36% hits; in the data active means inhibition above about 50%, passing the limit was not always enough; inconclusive means no clear call, values can overlap the other calls
Target sequence (P63279 whole entry, looked up): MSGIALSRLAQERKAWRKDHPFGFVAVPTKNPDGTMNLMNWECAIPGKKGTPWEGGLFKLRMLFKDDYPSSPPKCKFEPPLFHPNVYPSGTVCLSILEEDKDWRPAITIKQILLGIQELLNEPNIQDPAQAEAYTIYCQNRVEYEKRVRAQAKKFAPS
RBBP9 inh – human RBBP9 inhibitors, primary screen, biochemical, fluorescence polarization, FP-Rh probe, HTS; Serine hydrolase RBBP9 (Homo sapiens), O75884; recombinant RBBP9; inhibition, % at 7.94 µM; 220,000 compounds, 0.2% hits;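 active means inhibition above the campaign mean of all tested compounds plus 3 SD, cut at about 14% in these data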
Target sequence (O75884 whole entry, looked up): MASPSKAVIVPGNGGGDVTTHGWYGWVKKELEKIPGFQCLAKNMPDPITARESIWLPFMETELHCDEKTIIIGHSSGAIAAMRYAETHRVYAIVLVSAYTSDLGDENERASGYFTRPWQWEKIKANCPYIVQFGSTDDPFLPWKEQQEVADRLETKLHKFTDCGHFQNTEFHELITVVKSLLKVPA
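System: RBBP9 protein | Quantity: 2.5 µM RBBP9 dispensing solution, before mixing | Reagent: FP-Rh probe, 375 nM dispensing solution | Timing: Enzyme-compound preincubation 30 min, then probe labeling 45 min, 25 °C | Measured by: Fluorescence polarization | Read-out: % inhibition | Replication: One well per compound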
Rin1 Abl inh – inhibitors of Rin1-Abl protein binding, primary screen, biochemical, TR-FRET. Tyrosine-protein kinase ABL1 (Homo sapiens) + Ras and Rab interactor 1 (Homo sapiens), …. 360,000 compounds, 0.4% hits. inhibition, % at 7.35 µM; in the data active means inhibition above about 5%, passing the limit was not always enough
ALR H2O2 inh – inhibitors of human ALR sulfhydryl oxidase, primary screen, biochemical, H2O2 detection, HRP-luminol luminescence, single point. FAD-linked sulfhydryl oxidase ALR (Homo sapiens), P55789. purified ALR, DTT oxidation. inhibition, % (test concentration not listed). 290,000 compounds, 3.8% hits;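 active means mean replicate inhibition above about 79%, with every replicate also reaching it, limit read from the data; inconclusive means only one of the two criteria met; inactive means mean below limit and not every replicate reaching it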
Hits are given with their value; i = inactive; ? = inconclusive; nt = no result given. Most compounds without a hit are left out; they make up all but 4.3% or so of the library.

SMILES	PREPL inh	UBC13 inh	SUMO HTRF inh	RBBP9 inh	Rin1 Abl inh	ALR H2O2 inh
O=C(O)c1cccc(Nc2nc(Nc3ccccc3)nc(N3CCCC3)n2)c1	i	i	i	i	i	94.5
Cc1ccc(C(=O)NN2CCOCC2)cc1	i	i	i	i	i	98
O=C(Nc1ccccc1Cl)c1cc(C2CCCN(C(=O)c3ccccc3)C2)on1 (centres undefined)	nt	nt	nt	nt	i	nt
CC1(C)C(=O)NCCN1C(=O)CC1C(=O)NCCN1Cc1cccc(C(F)(F)F)c1 (centres undefined)	i	i	i	nt	i	i
Cc1ccc(-c2nc(CSCC(=O)NCC3CCCO3)c(C)o2)cc1 (centres undefined)	i	i	i	nt	i	95
COc1cc(/C=N/N=C2/C(=O)Nc3ccccc32)cc(OC)c1O	i	i	i	i	i	95.4
CCOc1ccccc1C(=O)NCC(=O)NCCSc1ccc(Br)cc1	nt	nt	nt	nt	i	nt
COc1ccc(/C=N\NC(=O)c2ccc(=O)[nH]n2)cc1O	i	i	i	i	i	100
O=C(CCc1ccccc1)NNC(=O)CCc1ccccc1	i	i	i	nt	i	i
O=c1c2cc3c(cc2[nH]c(=S)n1C1CCN(Cc2ccccc2)CC1)OCO3	i	i	i	i	i	93
O=S(=O)(c1cccc(-c2n[nH]c(=S)n2-c2ccccc2Cl)c1)N1CCOCC1	i	i	nt	nt	i	99
COc1cc(-c2nc3ccccn3c2/N=C/c2cccc(F)c2)ccc1O	i	i	i	i	i	78
COC(=O)c1cc(NCc2cccs2)ccc1N1CCOCC1	i	i	i	i	i	100
COc1cc(/C=C(\C#N)c2ccccn2)ccc1OCC(=O)Nc1cccc(C(F)(F)F)c1	i	i	i	i	i	i
Cc1ccc(-c2cc(-c3ccccc3O)nc(N/N=C/c3cccnc3)n2)cc1	i	i	53	i	i	i
O=C(NC1CCCC1)C(c1ccccn1)N(Cc1ccc(F)cc1)C(=O)c1csnn1 (centres undefined)	i	i	i	nt	i	i
CCCN1CCN(C(=O)CCc2nnc3ccc(N4CCN(c5cccc(OC)c5)CC4)nn23)CC1	i	i	i	nt	i	99
O=C1CCCCC/C1=N/Nc1ccc(OCc2ccccc2)cc1	i	i	i	i	i	99
O=C(O)c1ccc(S(=O)(=O)N(CCc2ccccc2)Cc2ccc(Cl)cc2)cc1	i	i	i	nt	i	nt
c1ccc(CNc2ccc3c(c2)ncn3C2CCCCC2)nc1	i	i	i	i	i	94
O=C(CCn1cnnn1)N1CCCC(Nc2ccc(F)cc2)C1 (centres undefined)	i	i	i	nt	i	98.3
CN(C(=O)COC(=O)C1CCN(S(=O)(=O)c2ccc3c(c2)OCCO3)CC1)C1CCS(=O)(=O)C1 (centres undefined)	i	i	nt	nt	i	i
CN1OC[C@@H]2CN(S(=O)(=O)c3ccccc3)[C@H](c3ccc(-n4ccnc4)cc3)C[C@@H]21	nt	nt	nt	nt	i	nt
COC(=O)c1ccc(C(=O)OCCCc2nc3ccc(N)cc3[nH]2)cc1	i	i	i	i	i	89.6
O=C(O)C1Nc2c(C(=O)N3CCOCC3)cccc2C2C=CCC12 (centres undefined)	i	i	i	i	6.8	i
SMILES	PREPL inh	UBC13 inh	SUMO HTRF inh	RBBP9 inh	Rin1 Abl inh	ALR H2O2 inh
CCOC(=O)c1c(C)c(C(=O)NC2CCCCCC2)c(C)n1C	nt	nt	i	i	i	nt
CCN(Cc1ccncc1)C(=O)c1cc(Br)cc(Br)c1O	i	i	i	i	i	94
CCc1nc2ccc(C(=O)N(C)Cc3ccco3)cn2c1N(C)CCCc1ccccc1	nt	nt	nt	nt	i	nt
Nc1nnc(CC(=O)N/N=C/c2cc([N+](=O)[O-])cc(Br)c2O)s1	i	i	99.2	i	i	i
CCOc1ccc(-c2cc(C(=O)Nc3ccc(C)c(NS(C)(=O)=O)c3)[nH]n2)c(C)c1	nt	nt	nt	nt	i	nt
CC1=C(C(=O)N(C(C)C)C(C)C)CC(CC(=O)NCCN2CCOCC2)C(=O)N1CCC1=CCCCC1 (centres undefined)	nt	nt	nt	nt	i	nt
O=C(CSc1nc2ccccc2[nH]1)Nc1c(F)c(F)c(F)c(F)c1F	i	i	i	i	i	i
